Measured values from ChEMBL document CHEMBL4130503, “Discovery of novel diarylpyrazolylquinoline derivatives as potent anti-dengue virus agents” (Eur J Med Chem, 2017).
The source made the active and inactive calls. No cut-off for these calls is given here.

Experiments:
[1] = Cytotoxicity against human HuH7 cells assessed as cell viability at 200 uM after 3 days by XTT method relative to control; format: cell-based, Huh-7; details: read-out: Activity
How it was run: (§1)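 Uninfected Huh-7 cells were seeded at 5 × 10^3 cells/well in maintenance medium. They were exposed to compound at 20 or 200 µM, diluted into medium from 10 mM DMSO stocks, with 0.1% DMSO as control. Incubation was 3 days at 37 °C in humidified 5% CO2. Viability was read by XTT, run in parallel with the antiviral assays.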

dengue virus type 2 [2] = test: Antiviral activity against Fluc-tagged DENV2 strain 16681 infected in human HuH7 cells assessed as inhibition of viral replication at 1 uM after 3 days by luciferase reporter gene assay relative to control; format: functional; details: Thailand/16681/84, Huh-7, 72 h
How it was run: (§2)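 Huh-7-DV-Fluc cells seeded at 2 × 10^4 per well, exposed to 1 or 10 µM for 3 days against a 0.1% DMSO control. Firefly luciferase activity (Bright-Glo) read as DENV-2 replication; percent inhibition relative to control.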

[3] = Cytotoxicity against human HuH7 cells assessed as cell viability at 20 uM after 3 days by XTT method relative to control; format: cell-based, Huh-7; details: read-out: Activity; how it was run: as §1
dengue virus type 2 [4] = test: Antiviral activity against Fluc-tagged DENV2 strain 16681 infected in human HuH7 cells assessed as inhibition of viral replication at 10 uM after 3 days by luciferase reporter gene assay relative to control; format: functional; details: Thailand/16681/84, Huh-7, 72 h; how it was run: as §2
[5] = Selectivity index, ratio of CC50 for human HuH7 cells to IC50 for Fluc-tagged DENV2 strain 16681 infected in human HuH7 cells; format: toxicity, cell-based; details: read-out: Ratio CC50/IC50
How it was run: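 SI is calculated as CC50/IC50. CC50 is 50% growth inhibition of uninfected Huh-7 cells by XTT after 3 days. IC50 is 50% inhibition of DENV-2 replication in Huh-7-DV-Fluc replicon cells (2 × 10^4 cells/well), measured by firefly luciferase after 3 days of treatment with a 0.1% DMSO control.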

dengue virus type 1 = test: Antiviral activity against Fluc-tagged DENV1 infected in human HuH7 cells after 3 days by luciferase reporter gene assay; format: functional, organism-based; details: Huh-7, 72 h
dengue virus type 3 = test: Antiviral activity against Fluc-tagged DENV3 infected in human HuH7 cells after 3 days by luciferase reporter gene assay; format: functional, organism-based; details: Huh-7, 72 h
dengue virus type 2 [6] = test: Antiviral activity against DENV2 strain 16681 infected in ICR suckling mouse assessed as protection against mouse death at 1 to 5 mg/kg, ip treated on day 1,3 and 5 post infection measured daily for 6 days; format: functional, organism-based; details: Thailand/16681/84
How it was run: (§3)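 Six-day-old ICR suckling mice, n = 5/group, given 2.5 × 10^5 pfu DENV-2 intracerebrally, then 1, 5, 10 or 20 mg/kg intraperitoneally at 1, 3 and 5 dpi. Controls were DENV plus ip saline, and 60 °C heat-inactivated DENV (mock). Survival, clinical score (paralysis, anorexia, asthenia) and body weight were recorded daily for 6 days.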

dengue virus type 2 [7] = test: Antiviral activity against DENV2 strain 16681 infected in ICR suckling mouse assessed as protection against anorexia at 1 to 5 mg/kg, ip treated on day 1,3 and 5 post infection measured daily for 6 days; format: functional, organism-based; details: Thailand/16681/84; how it was run: as §3
dengue virus type 2 [8] = test: Potency index, ratio of ribavirin IC50 to compound IC50 for antiviral activity against Fluc-tagged DENV2 strain 16681 infected in human HuH7 cells; format: functional, Thailand/16681/84
dengue virus type 2 [9] = test: Antiviral activity against Fluc-tagged DENV2 strain 16681 infected in human HuH7 cells assessed as reduction in viral replication by measuring NS2B protein expression at 0.5 to 5 uM after 3 days by immunoblot analysis; format: functional, organism-based; details: Thailand/16681/84
How it was run: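 DENV-2 (16681) replicating Huh-7 cells treated with 0.5, 1, 2.5 and 5 µM for 3 days; 0.1% DMSO mock. Whole-cell lysates immunoblotted overnight with rabbit polyclonal anti-NS2B (1:3000); GAPDH (1:10000) as loading control.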

dengue virus type 2 [10] = test: Antiviral activity against DENV2 strain 16681 infected in ICR suckling mouse assessed as protection against paralysis at 1 to 5 mg/kg, ip treated on day 1,3 and 5 post infection measured daily for 6 days; format: functional, organism-based; details: Thailand/16681/84; how it was run: as §3
dengue virus type 2 [11] = test: Antiviral activity against Fluc-tagged DENV2 strain 16681 infected in human HuH7 cells assessed as reduction in viral replication by measuring NS5 gene expression at 0.5 to 5 uM after 3 days by RT-qPCR assay; format: functional, organism-based; details: Thailand/16681/84
How it was run: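 DENV-2 (16681) replicating Huh-7 cells exposed to 0.5, 1, 2.5 and 5 µM for 3 days; 0.1% DMSO mock. Total RNA analysed by RT-qPCR with NS5-targeted primers, normalised to cellular GAPDH mRNA; means ± SD of triplicate experiments.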

dengue virus type 2 [12] = test: Antiviral activity against Fluc-tagged DENV2 strain 16681 infected in human HuH7 cells after 3 days by luciferase reporter gene assay; format: functional, organism-based; details: Thailand/16681/84, Huh-7, 72 h
dengue virus type 2 [13] = test: Antiviral activity against DENV2 strain 16681 infected in ICR suckling mouse assessed as protection against asthenia at 1 to 5 mg/kg, ip treated on day 1,3 and 5 post infection measured daily for 6 days; format: functional, organism-based; details: Thailand/16681/84; how it was run: as §3
dengue virus type 4 = test: Antiviral activity against Fluc-tagged DENV4 infected in human HuH7 cells after 3 days by luciferase reporter gene assay; format: functional, organism-based; details: Huh-7, 72 h
[14] = Cytotoxicity against human HuH7 cells assessed as growth inhibition after 3 days by XTT method; format: cell-based, Huh-7
How it was run: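 Uninfected Huh-7 cells were seeded at 5 × 10^3 cells/well and treated for 3 days at 37 °C in humidified 5% CO2. Viability was read by XTT against a 0.1% DMSO control. CC50 was taken as the concentration giving 50% growth inhibition.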

SMILES	viability at 72 h, 200 µM [1] [%]	inhibition at 1 µM (dengue virus type 2 [2]) [%]	viability at 72 h, 20 µM [3] [%]	inhibition at 10 µM (dengue virus type 2 [4]) [%]	also measured
Fc1ccc2nc(-c3cc(-c4ccccc4)n(-c4ccccc4)n3)ccc2c1	115	5.21	124	15.3	–
Fc1ccc(-c2cc(-c3ccc4cc(F)ccc4n3)n(-c3ccccc3)n2)cc1	87.5	11.2	88.1	25.4	–
NC(=O)c1ncn([C@@H]2O[C@H](CO)[C@@H](O)[C@H]2O)n1 [RIBAVIRIN]	26.8	10.1	–	32.5	selectivity ratio [5]: 4.47
COc1ccc(-c2cc(-c3ccc4cc(F)ccc4n3)nn2-c2ccccc2)cc1	93.7	4.14	95.6	7.15	–
COc1ccc(-c2cc(-c3ccc4cc(F)ccc4n3)n(-c3ccc(S(N)(=O)=O)cc3)n2)cc1	89.5	59	83.7	85.3	IC50 (dengue virus type 1): 1210 nM; selectivity ratio [5]: > 247; IC50 (dengue virus type 3): 730 nM; Activity (dengue virus type 2 [6]): Active; Activity (dengue virus type 2 [7]): Active; Ratio IC50 (dengue virus type 2 [8]): 10; Activity (dengue virus type 2 [9]): Active; Activity (dengue virus type 2 [10]): Active; Activity (dengue virus type 2 [11]): Active; IC50 (dengue virus type 2 [12]): 810 nM; Activity (dengue virus type 2 [13]): Active; IC50 (dengue virus type 4): 1560 nM; CC50 at 72 h [14]: > 200000 nM
Fc1ccc(-c2cc(-c3ccc4cc(F)ccc4n3)nn2-c2ccccc2)cc1	89.7	3.58	88.3	6.14	–
Fc1ccc(-n2nc(-c3ccccc3)cc2-c2ccc3cc(F)ccc3n2)cc1	91.6	4.36	97.8	8.31	–
NS(=O)(=O)c1ccc(-n2nc(-c3ccccc3)cc2-c2ccc3cc(F)ccc3n2)cc1	83.6	4.52	89.2	11.8	–
COc1ccc(-c2cc(-c3ccc4cc(F)ccc4n3)n(-c3ccc(OC)cc3)n2)cc1	98.4	46.9	95.8	65.7	selectivity ratio [5]: > 183; Ratio IC50 (dengue virus type 2 [8]): 10; IC50 (dengue virus type 2 [12]): 1090 nM; CC50 at 72 h [14]: > 200000 nM
Fc1ccc2nc(-c3cc(-c4ccccc4)nn3-c3ccccc3)ccc2c1	98.3	3.02	126	5.13	–
NS(=O)(=O)c1ccc(-n2nc(-c3ccc(F)cc3)cc2-c2ccc3cc(F)ccc3n2)cc1	43	5.71	91.1	12.8	–
COc1ccc(-n2nc(-c3ccccc3)cc2-c2ccc3cc(F)ccc3n2)cc1	97.3	7.81	116	20.7	–
COc1ccc(-c2cc(-c3ccc4cc(F)ccc4n3)n(-c3ccccc3)n2)cc1	98.9	5.31	104	8.09	–
COc1ccc(-n2nc(-c3ccc(F)cc3)cc2-c2ccc3cc(F)ccc3n2)cc1	52.5	6.12	89.1	15.8	–
COc1ccc(-c2cc(-c3ccc4cc(F)ccc4n3)n(-c3ccc(F)cc3)n2)cc1	95.4	41.4	98.8	55.3	selectivity ratio [5]: > 147; Ratio IC50 (dengue virus type 2 [8]): 10; IC50 (dengue virus type 2 [12]): 1360 nM; CC50 at 72 h [14]: > 200000 nM
Fc1ccc(-c2cc(-c3ccc4cc(F)ccc4n3)n(-c3ccc(F)cc3)n2)cc1	86.5	8.91	95.3	22.4	–
